{"source": "ChEMBL document CHEMBL2311485", "about": "“Chemical and microbial semi-synthesis of tetrahydroprotoberberines as inhibitors on tissue factor procoagulant activity” (Bioorg Med Chem, 2013)", "molecular_target": "Tissue factor (Homo sapiens, UniProt P13726)", "sequence (P13726 whole entry)": "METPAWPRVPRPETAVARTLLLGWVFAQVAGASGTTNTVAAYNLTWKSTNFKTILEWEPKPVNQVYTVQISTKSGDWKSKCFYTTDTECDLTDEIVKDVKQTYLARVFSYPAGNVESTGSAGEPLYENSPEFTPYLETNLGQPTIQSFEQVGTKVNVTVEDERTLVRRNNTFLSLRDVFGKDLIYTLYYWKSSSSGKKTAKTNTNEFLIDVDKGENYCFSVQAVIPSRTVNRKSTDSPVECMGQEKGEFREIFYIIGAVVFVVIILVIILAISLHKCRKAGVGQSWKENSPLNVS", "assay": "Inhibition of tissue factor procoagulant activity in LPS-stimulated human THP1 cells preincubated for 1 hr before LPS addition measured after 5 hrs", "type": "cell-based, THP-1", "outline": "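THP-1 cells grown in RPMI-1640 with 10% heat-inactivated FCS, 37 °C, 5% CO2. Cells at 1 × 10⁶/mL pretreated 1 h with compound or 0.1% DMSO vehicle, then given 500 ng/mL LPS for 5 h. Cells were pelleted, resuspended, frozen/thawed three times, and the lysate incubated with prothrombin complex plus CaCl₂ (pH 7.3) 15 min at 37 °C. Factor Xa chromogenic substrate (0.5 mM) with EDTA was added and A405 read.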"}
{"smiles": "COc1cc2c(cc1O)[C@@H]1Cc3ccc(O)c(OC)c3CN1CC2", "note": "[STEPHOLIDINE]", "values": [{"measurement": "IC50", "value": 105, "unit": "nM"}]}
